Results from ChEMBL document CHEMBL5724801, “EUbOPEN Chemogenomics Library - Multiplex” (2024).
Values joined by “and” are separate entries in the source; they are usually repeats but may differ in a detail not shown here. Identical values can stand only once.

System: HEK-293T
Assay: Multiplex assay against HEK293T
Format: toxicity, cell-based
Details: human
How it was run: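 Hoechst33342, BioTracker Green Microtubule Cytoskeleton Dye, MitoTracker Red and Annexin V Alexa Fluor 680 were added to live cells at seeding, and imaging on a CQ1 microscope at 37°C and 5% CO2 followed compound addition. Gating by CellPathfinder machine learning separated cells into Hoechst high-intensity objects or normal cells, then normal cells into healthy, pyknosed or fragmented nuclei, then pyknosed cells into mitotic or apoptotic. Per cents of healthy-nucleus cells are reported for the tubulin, mitochondrial-mass and membrane-permeability phenotypes.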

[1] = 12 h, 1 µM, compound concentration 1 uM
[2] = 12 h, 10 µM, compound concentration 10 uM
[3] = 24 h, 1 µM, compound concentration 1 uM
[4] = 24 h, 10 µM, compound concentration 10 uM
[5] = 48 h, 1 µM, compound concentration 1 uM
[6] = 48 h, 10 µM, compound concentration 10 uM

## Cl.Cl.OCCOCCN1CCN(C(c2ccccc2)c2ccc(Cl)cc2)CC1 (stereo not given) [HYDROXYZINE HYDROCHLORIDE]
[1]
  Population Apoptotic (%): 34% and 70%
  Population Fragmented Nuclei (%): 7% and 5%
  Population Healthy Nuclei (%): 79% and 84%
  Population Hoechst High Intensity Objects (%): 6% and 9%
  Population Membrane Permeable-Phenotype (%): 0%
  Population Mitochondria Different-Phenotype (%): 48% and 58%
  Population Mitotic Cells (%): 66% and 29%
  Population Normal (%): 93% and 90%
  Population Pyknosed Nuclei (%): 13% and 9%
  Population Tubulin-Different-Phenotype (%): 24% and 28%
  Total Cell Count: 394 and 362
[2]
  Population Apoptotic (%): 49% and 68%
  Population Fragmented Nuclei (%): 8% and 6%
  Population Healthy Nuclei (%): 71% and 73%
  Population Hoechst High Intensity Objects (%): 11% and 19%
  Population Membrane Permeable-Phenotype (%): 0% and 1%
  Population Mitochondria Different-Phenotype (%): 71% and 83%
  Population Mitotic Cells (%): 50% and 31%
  Population Normal (%): 88% and 80%
  Population Pyknosed Nuclei (%): 19% and 20%
  Population Tubulin-Different-Phenotype (%): 65% and 59%
  Total Cell Count: 354 and 327
[3]
  Population Apoptotic (%): 22% and 43%
  Population Fragmented Nuclei (%): 10% and 11%
  Population Healthy Nuclei (%): 78%
  Population Membrane Permeable-Phenotype (%): 0%
  Population Mitochondria Different-Phenotype (%): 34% and 41%
  Population Mitotic Cells (%): 77% and 56%
  Population Normal (%): 97% and 86%
  Population Pyknosed Nuclei (%): 11% and 9%
  Population Tubulin-Different-Phenotype (%): 22% and 17%
  Total Cell Count: 566 and 481
[4]
  Population Apoptotic (%): 29% and 59%
  Population Fragmented Nuclei (%): 10% and 8%
  Population Healthy Nuclei (%): 74% and 71%
  Population Hoechst High Intensity Objects (%): 8% and 22%
  Population Membrane Permeable-Phenotype (%): 0%
  Population Mitochondria Different-Phenotype (%): 55% and 72%
  Population Mitotic Cells (%): 70% and 40%
  Population Normal (%): 91% and 77%
  Population Pyknosed Nuclei (%): 15% and 19%
  Population Tubulin-Different-Phenotype (%): 49% and 43%
  Total Cell Count: 472 and 383
[5]
  Population Apoptotic (%): 23% and 46%
  Population Fragmented Nuclei (%): 14%
  Population Healthy Nuclei (%): 79%
  Population Hoechst High Intensity Objects (%): 1% and 3%
  Population Membrane Permeable-Phenotype (%): 1% and 0%
  Population Mitochondria Different-Phenotype (%): 19%
  Population Mitotic Cells (%): 76% and 53%
  Population Normal (%): 98% and 96%
  Population Pyknosed Nuclei (%): 5% and 6%
  Population Tubulin-Different-Phenotype (%): 14% and 12%
  Total Cell Count: 932 and 676
[6]
  Population Apoptotic (%): 38% and 60%
  Population Fragmented Nuclei (%): 14% and 15%
  Population Healthy Nuclei (%): 76% and 72%
  Population Hoechst High Intensity Objects (%): 6% and 16%
  Population Membrane Permeable-Phenotype (%): 0%
  Population Mitochondria Different-Phenotype (%): 45% and 53%
  Population Mitotic Cells (%): 61% and 40%
  Population Normal (%): 93% and 83%
  Population Pyknosed Nuclei (%): 9% and 12%
  Population Tubulin-Different-Phenotype (%): 35%
  Total Cell Count: 627 and 539
